# “And” between values parts separate entries of the source, which are not always exact repeats. Equal entries are not always repeated.
# Legend:
# [1] = MTT cell viability assay, MT-4; type: cell-based; details: human, MT-4 cells
# Method in brief: (§1)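 Test compound, dissolved in DMSO, was added and cells were cultured for 72 h (37 °C, 5% CO2), three wells per concentration, with untreated cells as control. Then 1% MTT was added for 4 h, DMSO added and mixed 15 min, and OD read at 570 nm.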
# MDCK cells = details: 48 h, MTT
# E. coli/pRAC-gfp [2] = details: for Toxic and mutagenic effects on indicator cells E. coli/pRAC-gfp (in words): 150 μM; for The value of the fluorescence of GFP synthesized in biosensor cells, Biosensor E. coli/pRAC-gfp: 150 μM compound in culture medium, 1.5 h
# E. coli/pET36b-gfp [3] = details: for Toxic and mutagenic effects on indicator cells E. coli/pET36b-gfp (in words): 150 μM; for The value of the fluorescence of GFP synthesized in biosensor cells, Biosensor E. coli/pET36b-gfp: 150 μM compound in culture medium, IPTG 1 mM
# E. coli/pRAC-gfp [4] = experiment: microbe, parasite or virus in culture; details: Escherichia coli, read-out: Inhibition/induction of the synthesis of the reporter protein GFP, E. coli/pRAC-gfp
# E. coli/pET36b-gfp [5] = experiment: microbe, parasite or virus in culture; details: Escherichia coli, read-out: Inhibition/induction of the synthesis of the reporter protein GFP, E. coli/pET36b-gfp
# [6] = MTT cell viability assay, U-937; type: cell-based; details: human, U-937 cells (monocytes)
# Method in brief: as §1
Compound,IC50 at 72 h [1] [µM],"CTD50, cytotoxic concentration; the concentration leading to 50% death of cells (MDCK cells)",Toxic and mutagenic effects on indicator cells E. coli/pRAC-gfp (in words) (E. coli/pRAC-gfp [2]),"The value of the fluorescence of GFP synthesized in biosensor cells, Biosensor E. coli/pRAC-gfp (E. coli/pRAC-gfp [2]) [conventional units]",Toxic and mutagenic effects on indicator cells E. coli/pET36b-gfp (in words) (E. coli/pET36b-gfp [3]),"The value of the fluorescence of GFP synthesized in biosensor cells, Biosensor E. coli/pET36b-gfp (E. coli/pET36b-gfp [3]) [conventional units]",inhibition at 150 µM (E. coli/pRAC-gfp [4]) [%],inhibition at 150 µM (E. coli/pET36b-gfp [5]) [%],IC50 at 72 h [6] [µM]
"CC[N+](CC)(CCCCCC[N+](CC)(CC)CC/N=C1\C[C@H]2CC[C@]1(C)C2(C)C)CC/N=C1\C[C@H]2CC[C@]1(C)C2(C)C [Compound 3b, N^1,N^1,N^6,N^6-Tetraethyl-N^1,N^6-bis(2-((E)-((1R,4R)-1,7,7-trimethylbicyclo[2.2.1]heptan-2-ylidene)amino)ethyl)hexane-1,6-diaminium bromide]",48.3 ± 3.2,1712 µM and 1712.3 ± 169.8 µM,neither toxic nor mutagenic effects,186.2 ± 22.9,neither toxic nor mutagenic effects,495.5 ± 15.2,< 20,< 20,
"CC[N+](CC)(CC)CC/N=C1\C[C@H]2CC[C@]1(C)C2(C)C [Compound 4b, N,N,N-Triethyl-2-((E)-((1R,4R)-1,7,7-trimethylbicyclo[2.2.1]heptan-2-ylidene)amino)ethanaminium bromide]",> 100,,neither toxic nor mutagenic effects,176.9 ± 16.9,neither toxic nor mutagenic effects,547.9 ± 40.8,< 20,< 20,> 100
"CC[N+](C)(CC)CC/N=C1\C[C@H]2CC[C@]1(C)C2(C)C [Compound 4a, N,N-Diethyl-N-methyl-2-((E)-((1R,4R)-1,7,7-trimethylbicyclo[2.2.1]heptan-2-ylidene)amino)ethanaminium iodide]",> 100,,,189.21 ± 17.7,,535.72 ± 307,< 20,< 20,58.6 ± 4.6
CC[N+](CC)(CCCCCCCC[N+](CC)(CC)CC/N=C1\C[C@H]2CC[C@]1(C)C2(C)C)CC/N=C1\C[C@H]2CC[C@]1(C)C2(C)C [Compound 3c],,552.5 ± 49.1 µM,highly toxic,81.7 ± 3.6,highly toxic,165.5 ± 8.1,,,
"CC[N+](CC)(CC/N=C1\C[C@H]2CC[C@]1(C)C2(C)C)Cc1ccc(C[N+](CC)(CC)CC/N=C2\C[C@H]3CC[C@]2(C)C3(C)C)cc1 [Compound 3g, (R,R,E)-N,N′-(1,4-Phenylenebis(methylene))bis(N,N-diethyl-2-((E)-((1R,4R)-1,7,7-trimethylbicyclo[2.2.1]heptan-2-ylidene)amino)ethanaminium) bromide]",40.5 ± 3,,neither toxic nor mutagenic effects,170.87 ± 8.9,neither toxic nor mutagenic effects,466.46 ± 4.1,< 20,< 20,54.9 ± 2.6
"CC[N+](CC)(CCCCCCCCCC[N+](CC)(CC)CC/N=C1\C[C@H]2CC[C@]1(C)C2(C)C)CC/N=C1\C[C@H]2CC[C@]1(C)C2(C)C [Compound 3e, N^1,N^1,N^10,N^10-Tetraethyl-N^1,N^10-bis(2-((E)-((1R,4R)-1,7,7-trimethylbicyclo[2.2.1]heptan-2-ylidene)amino)ethyl)decane-1,10-diaminium bromide]",66.1 ± 4.4,,highly toxic,56.9 ± 3.1,highly toxic,110.7 ± 7.2,,,53.6 ± 2.2
"CC[N+](CC)(CCCCCCCCCCCC[N+](CC)(CC)CC/N=C1\C[C@H]2CC[C@]1(C)C2(C)C)CC/N=C1\C[C@H]2CC[C@]1(C)C2(C)C [Compound 3f, N^1,N^1,N^12,N^12-Tetraethyl-N^1,N^12-bis(2-((E)-((1R,4R)-1,7,7-trimethylbicyclo[2.2.1]heptan-2-ylidene)amino)ethyl)dodecane-1,12-diaminium bromide]",40.4 ± 3.9,,highly toxic,49.3 ± 2.1,highly toxic,51.3 ± 4.6,,,15.9 ± 1.1
"CC[N+](CC)(CCCCCCCC[N+](CC)(CC)CC/N=C1\C[C@H]2CC[C@]1(C)C2(C)C)CC/N=C1\C[C@H]2CC[C@]1(C)C2(C)C [Compound 3c, N^1,N^1,N^8,N^8-Tetraethyl-N^1,N^8-bis(2-((E)-((1R,4R)-1,7,7-trimethylbicyclo[2.2.1]heptan-2-ylideneamino)ethyl)octane-1,8-diaminium bromide]",69.8 ± 2.7,,,,,,,,67.2 ± 5.9
"CC[N+](CC)(CCCCCCCCC[N+](CC)(CC)CC/N=C1\C[C@H]2CC[C@]1(C)C2(C)C)CC/N=C1\C[C@H]2CC[C@]1(C)C2(C)C [Compound 3d, N^1,N^1,N^9,N^9-Tetraethyl-N^1,N^9-bis(2-((E)-((1R,4R)-1,7,7-trimethylbicyclo[2.2.1]heptan-2-ylidene)amino)ethyl)nonane-1,9-diaminium bromide]",66 ± 5.3,,highly toxic,95.9 ± 4.3,highly toxic,172.3 ± 6.2,,,58.6 ± 3.4
"CCN(CC)CC/N=C1\C[C@H]2CC[C@]1(C)C2(C)C [Compound 2, (E)-N^1,N^1-Diethyl-N^2-((1R,4R)-1,7,7-trimethylbicyclo[2.2.1]heptan-2-ylidene)ethane-1,2-diamine]",,,neither toxic nor mutagenic effects,171.4 ± 14.5,neither toxic nor mutagenic effects,512.7 ± 32.4,< 20,< 20,
"CC[N+](CC)(CCCCC[N+](CC)(CC)CC/N=C1\C[C@H]2CC[C@]1(C)C2(C)C)CC/N=C1\C[C@H]2CC[C@]1(C)C2(C)C [Compound 3a, N^1,N^1,N^5,N^5-Tetraethyl-N^1,N^5-bis(2-((E)-((1R,4R)-1,7,7-trimethylbicyclo[2.2.1]heptan-2-ylidene)amino)ethyl)pentane-1,5-diaminium bromide]",57.5 ± 3.8,,neither toxic nor mutagenic effects,168.9 ± 13.5,neither toxic nor mutagenic effects,546.9 ± 65.6,< 20,< 20,95.8 ± 5.6
